Only some compounds are listed: those with a hit (about 2.6% of all), similar ones and a draw of the others.
DENV2 CPE: protects cells from dengue virus 2 cytopathic effect. DENV2-infected cells, cytopathic effect rescue, plate reader. hit rate 1.7% among 350,000. CPE inhibition, % at 9.99 µM; in the data active = CPE inhibition above about 20%, passing the limit was not always enough; inconclusive = no clear call, values can overlap the other calls; tested in BHK-21 cells
CFTR F508del cor: correctors of CFTR F508del function in bronchial epithelial cells; CFBE cells, YFP halide quenching; stimulated with forskolin plus potentiator P3; % fluorescence drop versus neutral controls; AID 720511; activity (quench increase), % at 7.58 µM; hit rate 0.36% among 350,000;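 active = mean added fluorescence quench of at least 8% versus neutral control, with both replicates also reaching 8%; inconclusive = only one of the mean or replicate conditions met; inactive = mean below 8% and not both replicates reaching 8%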;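 also: cells transiently co-express mutant CFTR-F508del with the halide-sensitive YFP; corrector assay measuring rescue of mutant channel to the surface after 24 h compound exposure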
miR-122 sensor: miR-122 inhibition in Huh7 cells. Huh7 miR-122 Renilla luciferase sensor, 48 h; neutral wells = 0, positive control = 100. activation (reporter increase), % at 12.5 µM. hit rate 0.3% among 340,000. AID 602342;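 active = mean replicate activation score at least 90 and every replicate individually at or above 90; inconclusive = only one of the two criteria met; inactive = neither criterion met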;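 also: higher luciferase means less miR-122 activity so hits act as miR-122 inhibitors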
INS-1E GSIS act: GLuc luminescence reporter in INS-1E cells, primary screen for activators of glucose-dependent secretion of insulin; INS-1E GLuc reporter insulin secretion, 2-3 h; activation, % at 16.6 µM; hit rate 0.61% among 370,000; AID 743287;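 active = lowest replicate activation of at least 40%, so every replicate reaches that level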
E-selectin induc: E-selectin induction on HUVECs. HUVEC E-selectin immunofluorescence imaging; normalized: neutral wells 0, TNF-alpha wells 100. activation, % at 7.58 µM. hit rate 0.37% among 260,000;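 active = mean E-selectin-positive cell signal at least 10% of the positive control, reached in at least 60% of replicates, without over 20% cell loss; inconclusive = no rule given, readout overlaps actives, possibly toxicity-flagged; inactive = the rest, including those meeting only one limit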
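material = human umbilical vein endothelial cells (HUVEC), E-selectin induction | quantity = 3,000 cells/well | medium = EGM-2 growth medium on 0.1% gelatin-coated wells | technique = immunofluorescence imaging | read-out basis = % PE-positive cells | control set = TNF-alpha positive control, DMSO neutral control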
ERAP1 inh: inhibitors of human ERAP1 aminopeptidase; Q9NZ08; recombinant ERAP1, Leu-AMC fluorescence, 60 min; inhibition, % at 10.7 µM; hit rate 0.15% among 340,000; AID 652197;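 active = mean replicate inhibition of at least 30%, or all replicates individually reaching that 30% level; inactive = mean below 30% and not every replicate reaching it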
Numbers stand for hits.

Results for CCCNC(=O)N1CC2(C1)CN(Cc1ccccc1)[C@@H](CO)c1[nH]c3cc(OC)ccc3c12 ?
DENV2 CPE: inactive; CFTR F508del cor: inactive; INS-1E GSIS act: inactive; E-selectin induc: inactive; ERAP1 inh: inactive

What do the screens show for `COc1ccc(NC(=O)N[C@H]2C=C[C@@H](CC(=O)NCc3ccccn3)O[C@@H]2CO)cc1`?
DENV2 CPE: inconclusive; CFTR F508del cor: inactive; INS-1E GSIS act: inactive; E-selectin induc: inactive; ERAP1 inh: inactive

What do the screens show for `Cc1ccccc1S(=O)(=O)N1CC[C@@H]2[C@@H](CO)N(C)c3ccc(-c4cccc(F)c4)cc3[C@@H]21`?
DENV2 CPE: 44; CFTR F508del cor: inactive; miR-122 sensor: inactive; INS-1E GSIS act: inactive; E-selectin induc: inactive

What do the screens show for `CC(=O)N(C)C[C@H]1Oc2ncc(-c3cccnc3)cc2C(=O)N([C@H](C)CO)C[C@H]1C`?
DENV2 CPE: inactive; CFTR F508del cor: inactive; miR-122 sensor: inactive; INS-1E GSIS act: inactive; E-selectin induc: inactive; ERAP1 inh: inactive

Results for COc1ccc(NC(=O)Nc2ccc3c(c2)CC(=O)N([C@H](C)CO)C[C@H](C)[C@@H](CN(C)C(=O)NC2CCCCC2)O3)cc1 ?
DENV2 CPE: inactive; CFTR F508del cor: inactive; miR-122 sensor: inactive; INS-1E GSIS act: inactive; E-selectin induc: inactive; ERAP1 inh: inactive

How did Cc1noc(C)c1S(=O)(=O)Nc1ccc2c(c1)C(=O)N([C@@H](C)CO)C[C@@H](C)[C@@H](CN(C)C(=O)c1ccncc1)OCCCC[C@@H](C)O2 do in these assays?
DENV2 CPE: inactive; CFTR F508del cor: inactive; miR-122 sensor: inactive; INS-1E GSIS act: inactive; E-selectin induc: inactive; ERAP1 inh: inactive

How did CN(C)CC(=O)N1[C@@H](C#N)[C@H](c2ccccc2-c2cccc(C(=O)N(C)C)c2)[C@@H]1CO do in these assays?
DENV2 CPE: inactive; CFTR F508del cor: inactive; INS-1E GSIS act: inactive; E-selectin induc: inactive; ERAP1 inh: inactive

How did CCCN(C)C[C@H]1OCCCC[C@@H](C)Oc2ccc(NC(=O)Cc3ccccc3)cc2C(=O)N([C@H](C)CO)C[C@H]1C do in these assays?
DENV2 CPE: inactive; CFTR F508del cor: inactive; miR-122 sensor: inactive; INS-1E GSIS act: inactive; E-selectin induc: inactive; ERAP1 inh: inactive

Results for COc1ccc(-c2cc(-c3ccc(Cl)cc3)c(C#N)c(SCC(=O)O)n2)cc1 ?
DENV2 CPE: 61; CFTR F508del cor: inactive; miR-122 sensor: inactive; INS-1E GSIS act: inactive; ERAP1 inh: inactive

Results for CCN(CC)c1ccc(/C=N/N2C(=O)c3ccccc3C2=O)cc1 ?
miR-122 sensor: inactive; INS-1E GSIS act: inactive

Results for C[C@@H]1CN([C@@H](C)CO)C(=O)Cc2cc(NC(=O)Cn3cnnn3)ccc2O[C@@H]1CN(C)C(=O)Nc1ccc2c(c1)OCO2 ?
DENV2 CPE: 23; CFTR F508del cor: inactive; miR-122 sensor: inactive; INS-1E GSIS act: inactive; E-selectin induc: inactive; ERAP1 inh: inactive

Results for COc1cc2c(cc1OC)-c1cc(NC3CCCCCCC3)nc(=O)n1CC2 ?
miR-122 sensor: inactive

Results for C[C@@H]1CN([C@H](C)CO)C(=O)c2cccc(NC(=O)Nc3ccccc3)c2O[C@@H]1CN(C)Cc1ccc(Cl)c(Cl)c1 ?
DENV2 CPE: 76; CFTR F508del cor: inactive; miR-122 sensor: inactive; INS-1E GSIS act: inactive; ERAP1 inh: inactive

Results for COc1ccc(O)c(/C=N/NC(=O)c2ccc(N3CCCC3=O)cc2)c1 ?
DENV2 CPE: inactive; CFTR F508del cor: 8.0; miR-122 sensor: inactive; INS-1E GSIS act: inactive; E-selectin induc: inactive; ERAP1 inh: inactive

What do the screens show for `C[C@@H]1CN([C@@H](C)CO)C(=O)c2cc(NS(=O)(=O)c3ccc(Cl)cc3)ccc2O[C@@H](C)CCCCO[C@H]1CN(C)S(=O)(=O)c1ccc(Cl)cc1`?
DENV2 CPE: inactive; CFTR F508del cor: inactive; miR-122 sensor: inactive; INS-1E GSIS act: inactive; E-selectin induc: inactive

How did Cc1ccc(S(=O)(=O)N[C@@H]2CC[C@@H](CC(=O)N3CCC(Cc4ccccc4)CC3)O[C@H]2CO)cc1 do in these assays?
DENV2 CPE: inactive; CFTR F508del cor: inactive; INS-1E GSIS act: inactive; E-selectin induc: inactive; ERAP1 inh: inactive

What do the screens show for `CO[C@@H]1CN(C)C(=O)c2cc(NC(=O)Nc3ccccc3F)ccc2OC[C@@H](C)N(Cc2ccccc2C(=O)O)C[C@H]1C`?
DENV2 CPE: inactive; CFTR F508del cor: inactive; INS-1E GSIS act: inactive; E-selectin induc: inactive; ERAP1 inh: inactive

What do the screens show for `CCn1c(SCc2cc(=O)[nH]c3ccccc23)nc2c1c(=O)n(C)c(=O)n2C`?
INS-1E GSIS act: 49

What do the screens show for `C[C@@H]1CN([C@@H](C)CO)S(=O)(=O)c2ccc(-c3cccc(C#N)c3)cc2O[C@H]1CN(C)Cc1ccccn1`?
DENV2 CPE: inactive; CFTR F508del cor: inactive; miR-122 sensor: inactive; INS-1E GSIS act: inactive; E-selectin induc: inactive; ERAP1 inh: inactive

What do the screens show for `CC(NC(=O)c1c(N)[nH]c(C(=O)c2ccccc2)c1-c1ccccc1Br)c1cccc2ccccc12` (stereo not drawn)?
DENV2 CPE: inactive; CFTR F508del cor: inactive; INS-1E GSIS act: inactive; E-selectin induc: inactive; ERAP1 inh: inactive

How did Cc1ncc(CO)c(/C=N/NC(=O)c2ccccc2Br)c1O do in these assays?
DENV2 CPE: inactive; CFTR F508del cor: inactive; INS-1E GSIS act: inactive; E-selectin induc: inconclusive; ERAP1 inh: 54

How did O=C(c1ccc(S(=O)(=O)Cc2cc(F)ccc2F)c([N+](=O)[O-])c1)N1CCCCC1 do in these assays?
DENV2 CPE: inactive; INS-1E GSIS act: inactive; E-selectin induc: inactive; ERAP1 inh: inactive

Results for Cc1ccc(S(=O)(=O)N[C@@H]2CC[C@@H](CCn3cc(-c4ccccc4F)nn3)O[C@H]2CO)cc1 ?
DENV2 CPE: inactive; CFTR F508del cor: inactive; INS-1E GSIS act: inactive; E-selectin induc: inactive; ERAP1 inh: inactive

How did Cc1noc(C)c1NC(=O)N(C)C[C@@H]1OCCCC[C@H](C)Oc2ccc(NC(=O)Nc3ccc4c(c3)OCO4)cc2C(=O)N([C@H](C)CO)C[C@@H]1C do in these assays?
DENV2 CPE: inactive; CFTR F508del cor: inactive; miR-122 sensor: inactive; INS-1E GSIS act: inactive; E-selectin induc: inactive; ERAP1 inh: inactive

What do the screens show for `O=C(O)CC1C(=O)NCCN1Cc1cccs1` (stereo not drawn)?
DENV2 CPE: inactive; CFTR F508del cor: inactive; INS-1E GSIS act: inactive; E-selectin induc: 85; ERAP1 inh: inactive

Bioassay records (PubChem BioAssay)
